High-throughput results from PubChem BioAssay.
IDH1 R132H inh = inhibitors of IDH1 R132H reductase, primary screen, biochemical, plate reader, single point; inhibition, % at 10 µM; hit rate 0.18% among 70,000; Isocitrate dehydrogenase [NADP] cytoplasmic (Homo sapiens), O75874; AID 624101, 2012; diaphorase/resazurin fluorescence, 60 min; in the data active = inhibition above about 34%; inconclusive = no clear call, values can overlap the other calls; inactive = below about 11%
Target sequence (O75874 whole entry R132H): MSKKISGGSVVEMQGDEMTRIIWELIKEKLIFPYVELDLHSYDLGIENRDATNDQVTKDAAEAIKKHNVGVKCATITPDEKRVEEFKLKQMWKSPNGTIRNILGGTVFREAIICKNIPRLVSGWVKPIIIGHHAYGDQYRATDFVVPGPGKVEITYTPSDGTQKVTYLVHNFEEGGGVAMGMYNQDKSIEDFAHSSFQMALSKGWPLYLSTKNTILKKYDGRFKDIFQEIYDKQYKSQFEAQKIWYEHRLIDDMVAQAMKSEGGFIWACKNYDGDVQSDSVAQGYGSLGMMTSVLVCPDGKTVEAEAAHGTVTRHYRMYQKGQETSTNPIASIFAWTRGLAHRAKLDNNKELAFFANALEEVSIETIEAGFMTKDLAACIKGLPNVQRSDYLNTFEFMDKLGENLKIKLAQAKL
KDM4C inh = inhibitors of GASC-1 (KDM4C) histone demethylase, primary screen, biochemical, single concentration HTS. Lysine-specific demethylase 4C (Homo sapiens), Q9H3R0. GST-KDM4C 2-372, H3K9me3 peptide, LANCE TR-FRET. hit rate 0.15% among 96,000. inhibition, % at 12.5 µM. AID 720574, 2013;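 active = mean replicate inhibition above about 25%, with at least 55% of replicates also reaching it, limit read from the data, passing the limit was not always enough; inconclusive = only one of those two conditions met; inactive = neither condition met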
Target sequence (Q9H3R0 2-372 limits assumed): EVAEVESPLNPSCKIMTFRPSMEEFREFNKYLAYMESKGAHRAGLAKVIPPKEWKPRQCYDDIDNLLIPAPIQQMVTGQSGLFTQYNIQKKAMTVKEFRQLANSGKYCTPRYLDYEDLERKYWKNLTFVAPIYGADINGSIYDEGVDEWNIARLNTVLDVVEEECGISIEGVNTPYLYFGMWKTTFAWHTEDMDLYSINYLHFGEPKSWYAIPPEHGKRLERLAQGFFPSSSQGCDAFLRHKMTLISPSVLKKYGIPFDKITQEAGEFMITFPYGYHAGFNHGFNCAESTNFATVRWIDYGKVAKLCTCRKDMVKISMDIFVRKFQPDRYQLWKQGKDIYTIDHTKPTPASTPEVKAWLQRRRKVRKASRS
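Test system: N-terminal GST-fused human GASC-1 (KDM4C) fragment, residues 2-372; quantity: GASC-1 enzyme at 10 nM final in reaction; dosing: single dose; schedule: 30 min demethylation and 1 h detection at room temperature; signal: LANCE TR-FRET, excitation 340 nm, emissions 618 and 671 nm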
Pf Dd2 growth = P. falciparum Dd2 growth inhibitors, primary screen, SYBR Green fluorescence, single dose replicates; 72 h; hits give low values; hit rate 2.3% among 94,000; activity change, % at 10 µM; in the data active = activity change below about -80%; inconclusive = no clear call, values can overlap the other calls
T cruzi growth-1 = T. cruzi intracellular proliferation inhibitors, primary screen, cell-based, beta-gal Tulahuen parasites, NIH3T3 host, luminescence; T. cruzi beta-gal in NIH3T3, GalScreen luminescence, 90 h; inhibition, % at 8.34 µM; hit rate 5.9% among 77,000;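 active = mean inhibition above about 93%, with at least 55% of replicates each passing it, limit read from the data, passing the limit was not always enough; inconclusive = only one of those two conditions holds; inactive = neither condition holds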
T cruzi growth-2 = T. cruzi intracellular proliferation inhibitors, confirmation, cell-based, NIH3T3 host, beta-gal parasite, luminescence, cherry-pick | shares compounds with T cruzi growth-1 | T. cruzi beta-gal in NIH3T3, GalScreen luminescence, 90 h | inhibition, % at 8.35 µM | hit rate 72% among 5,600 | AID 651739, 2012;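 active = mean replicate inhibition above about 95% and at least 55% of replicates individually reaching it, limit read from the data; inconclusive = only one of the two criteria is met; inactive = neither criterion is met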
T cruzi growth-3 = inhibitors of intracellular T. cruzi replication, confirmation, NIH3T3 host cells, beta-gal parasites, cherry-pick, set 2; hit rate 21% among 5,600; inhibition, % at 2.09 µM; shares compounds with T cruzi growth-1; T. cruzi beta-gal in NIH3T3, GalScreen luminescence, 90 h;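 active = mean inhibition above about 95%, with at least 55% of replicates also reaching it, limit read from the data; inconclusive = meets just one of the two conditions; inactive = meets neither condition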
NIH3T3 tox = cytotoxicity in mouse NIH/3T3 fibroblasts, confirmation, cytotoxicity control for T. cruzi proliferation inhibitor project, cell-based, cherry-pick, single point | cytotoxicity (signal decrease), % at 8.35 µM | NIH/3T3 viability, CellTiter-Glo ATP luminescence, 90 h | shares compounds with T cruzi growth-1 | hit rate 14% among 5,600 | AID 651742, 2012;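 active = mean signal decrease across replicates above about 35% based on untreated-well scatter, with enough replicates individually passing, limit read from the data; inconclusive = no rule stated though some were filed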
3T3 cytotox 2 = NIH/3T3 fibroblast cytotoxicity, confirmation, cytotoxicity control, cell-based, cherry-pick, single point, set 2. hit rate 56% among 5,600. inhibition, % at 24.9 µM. shares compounds with T cruzi growth-1. NIH/3T3 viability, CellTiter-Glo ATP luminescence, 90 h;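 active = mean loss of cell viability signal at or above a set limit, and enough replicates individually reaching it; inconclusive = meets only the mean limit or only the replicate share; inactive = meets neither condition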
Large screens that a line does not name were inactive (follow-up assays come after a bar, where shown). Rows were chosen to be rich in hits. Some 5.8% of all compounds tested hit in one or more screens of this group.

COc1ccccc1S(=O)(=O)N1CC[C@@H]2[C@H](CO)N(C)c3ccc(C#Cc4cccc(F)c4)cc3[C@@H]21	none (no result: IDH1 R132H inh)
COc1ccc(S(=O)(=O)Nc2ccc3c(c2)CC(=O)N([C@@H](C)CO)C[C@@H](C)[C@H](CN(C)Cc2ccccc2)O3)cc1	T cruzi growth-1 113 | T cruzi growth-2 108 | T cruzi growth-3 inactive | NIH3T3 tox inactive | 3T3 cytotox 2 inactive
C[C@H](CO)N1C[C@H](C)[C@@H](CN(C)Cc2ccc(C(F)(F)F)cc2)OCCCC[C@H](C)Oc2ccc(NC(=O)CCCN(C)C)cc2C1=O	none (no result: IDH1 R132H inh)
COc1ccc(NC(=O)N(C)C[C@@H]2Oc3cc(C#CCC(C)C)ccc3S(=O)(=O)N([C@@H](C)CO)C[C@@H]2C)cc1	T cruzi growth-1 98.6 | T cruzi growth-2 105.6 | T cruzi growth-3 111.2 | NIH3T3 tox inactive | 3T3 cytotox 2 95.9
CCCC#Cc1ccc2c(c1)O[C@H](CN(C)C(=O)Nc1ccc(OC)cc1)[C@@H](C)CN([C@@H](C)CO)S2(=O)=O	T cruzi growth-1 112.6 | T cruzi growth-2 112.3 | T cruzi growth-3 inactive | NIH3T3 tox inactive | 3T3 cytotox 2 inactive
CC(C)NC(=O)N(C)C[C@@H]1Oc2cc(Br)ccc2S(=O)(=O)N([C@@H](C)CO)C[C@@H]1C	none
O=C(C[C@H]1C[C@H]2c3cc(NC(=O)C4CCC4)ccc3O[C@H]2[C@@H](CO)O1)NC1CCCCC1	none
C/C=C/c1ccc([C@@H]2[C@H]3CN(S(=O)(=O)c4ccc(OC)cc4)CCCCN3[C@H]2CO)cc1	T cruzi growth-1 inconclusive (no result: IDH1 R132H inh) | T cruzi growth-2 102.5 | T cruzi growth-3 inactive | NIH3T3 tox inactive | 3T3 cytotox 2 68.0
C/C=C/c1ccc2c(c1)O[C@H](CN(C)S(=O)(=O)c1ccccc1)[C@H](C)CN([C@@H](C)CO)S2(=O)=O	T cruzi growth-1 107 | T cruzi growth-2 97 | T cruzi growth-3 inactive | NIH3T3 tox inactive | 3T3 cytotox 2 35
COCC(=O)N1CC[C@@H]2[C@H]1c1cc(-c3ccccc3)ccc1N(C)[C@@H]2CO	T cruzi growth-1 108 (no result: IDH1 R132H inh) | T cruzi growth-2 96 | T cruzi growth-3 inactive | NIH3T3 tox inactive | 3T3 cytotox 2 inactive
COc1ccc(NC(=O)Nc2ccc3c(c2)[C@@H]2C[C@H](CC(=O)NCc4ccc5c(c4)OCO5)O[C@H](CO)[C@@H]2O3)cc1	T cruzi growth-1 102 | T cruzi growth-2 inactive | T cruzi growth-3 inactive | NIH3T3 tox inactive | 3T3 cytotox 2 inactive
COc1ccc(S(=O)(=O)N(C)C[C@H]2OCCCC[C@H](C)Oc3ccc(NC(=O)Nc4ccccc4)cc3C(=O)N([C@H](C)CO)C[C@@H]2C)cc1	none
C[C@H]1CN([C@@H](C)CO)C(=O)c2c(c3ccccc3n2C)-c2ccccc2CO[C@@H]1CN(C)S(=O)(=O)c1ccc(C(F)(F)F)cc1	Pf Dd2 growth inconclusive (no result: IDH1 R132H inh, T cruzi growth-1)
O=C(C[C@@H]1C[C@@H]2c3cc(NS(=O)(=O)c4ccc(F)cc4)ccc3O[C@@H]2[C@@H](CO)O1)NCc1ccc(-c2ccccc2)cc1	T cruzi growth-1 102 (no result: KDM4C inh) | T cruzi growth-2 inactive | T cruzi growth-3 inactive | NIH3T3 tox 39 | 3T3 cytotox 2 45
C[C@@H]1CN([C@@H](C)CO)C(=O)c2cccc(NC(=O)C3CCOCC3)c2O[C@@H]1CN(C)C(=O)Nc1cccc2ccccc12	T cruzi growth-1 100 | T cruzi growth-2 inactive | T cruzi growth-3 inactive | NIH3T3 tox inactive | 3T3 cytotox 2 inactive
Cc1cccc(-c2ccc([C@H]3[C@@H](CO)N4CCCCN(C(=O)NC(C)C)C[C@H]34)cc2)c1	T cruzi growth-1 109 (no result: IDH1 R132H inh) | T cruzi growth-2 108 | T cruzi growth-3 inactive | NIH3T3 tox inactive | 3T3 cytotox 2 105
Cc1ccc(S(=O)(=O)N(C)C[C@@H]2OCCCC[C@@H](C)Oc3ccc(NC(=O)c4ccccc4)cc3C(=O)N([C@@H](C)CO)C[C@H]2C)cc1	Pf Dd2 growth -81, T cruzi growth-1 100 | T cruzi growth-2 108 | T cruzi growth-3 inactive | NIH3T3 tox inactive | 3T3 cytotox 2 31
Cc1noc(C)c1NC(=O)Nc1ccc2c(c1)C(=O)N([C@H](C)CO)C[C@H](C)[C@@H](CN(C)Cc1ccc3c(c1)OCO3)O2	none
O=C(O)CNC(=O)CN1C(=O)c2ccccc2C1=O	none (no result: KDM4C inh, Pf Dd2 growth, T cruzi growth-1)
O=C(CC1NCCNC1=O)Nc1ccccc1Cl (configuration not stated)	none (no result: KDM4C inh, Pf Dd2 growth, T cruzi growth-1)
O=C(C[C@H]1C[C@H]2c3cc(NS(=O)(=O)c4ccc(F)cc4)ccc3O[C@H]2[C@H](CO)O1)NCc1ccc(-c2ccccc2)cc1	T cruzi growth-1 101 | T cruzi growth-2 inactive | T cruzi growth-3 101 | NIH3T3 tox 66 | 3T3 cytotox 2 67
COc1ccc2c3c(n(C)c2c1)[C@@H](CO)N(C(=O)C1CCOCC1)CC31CN(C(=O)Nc2cccc(F)c2)C1	none (no result: IDH1 R132H inh, KDM4C inh, T cruzi growth-1)
O=C(Nc1ccccc1F)N1CCCCN2[C@H](C1)[C@H](c1ccc(/C=C/c3ccccc3)cc1)[C@@H]2CO	T cruzi growth-1 116 (no result: IDH1 R132H inh) | T cruzi growth-2 110 | T cruzi growth-3 inactive | NIH3T3 tox inactive | 3T3 cytotox 2 47
Cc1noc(C)c1S(=O)(=O)Nc1ccc2c(c1)C(=O)N([C@@H](C)CO)C[C@H](C)[C@@H](CN(C)S(=O)(=O)c1cccs1)OCCCC[C@@H](C)O2	none (no result: IDH1 R132H inh)
COc1cc(OC)c(NC(=O)CCCN2C(=O)c3ccccc3C2=O)cc1Cl	none (no result: KDM4C inh, Pf Dd2 growth, T cruzi growth-1)
COc1ccc(NC(=O)Nc2ccc3c(c2)C(=O)N([C@H](C)CO)C[C@H](C)[C@H](CN(C)C(=O)Nc2ccc(OC)cc2)OCCCC[C@H](C)O3)cc1	T cruzi growth-1 inconclusive (no result: IDH1 R132H inh) | T cruzi growth-2 103 | T cruzi growth-3 inactive | NIH3T3 tox inactive | 3T3 cytotox 2 inactive
COCC(=O)N1CC2(C1)[C@H](c1ccc(C3=CCCC3)cc1)[C@@H](CO)N2C(=O)COC	none (no result: IDH1 R132H inh, T cruzi growth-1)
C[C@H](O)C#Cc1ccc([C@H]2[C@H]3CN(C(=O)c4cccc(F)c4)CCCCN3[C@H]2CO)cc1	T cruzi growth-1 102 (no result: IDH1 R132H inh) | T cruzi growth-2 inconclusive | T cruzi growth-3 inactive | NIH3T3 tox inactive | 3T3 cytotox 2 28
C[C@H](CO)N1C[C@H](C)[C@H](CN(C)C(=O)Cc2ccncc2)Oc2cc(C3=CCCCC3)ccc2S1(=O)=O	IDH1 R132H inh inconclusive
CCCN1[C@@H]2c3ccc(-c4ccccc4)c(=O)n3C[C@@H]2[C@@H](CO)[C@@H]1C(=O)N1CCOCC1	none (no result: IDH1 R132H inh, Pf Dd2 growth)
